# In ChEMBL document CHEMBL1955778, “Design and synthesis of novel 7-aminoquinazoline derivatives: antitumor and anticonvulsant activities” (Bioorg Med Chem Lett, 2012):
# Key:
# Mus musculus [1] = test: Anticonvulsant activity in mouse assessed as protection against picrotoxin-induced seizure at 1 mmol/kg, ip administered 30 min prior to picrotoxin-challenge measured after 60 mins relative to control; type: functional
# Mus musculus [2] = test: Anticonvulsant activity in mouse assessed as protection against strychnine-induced seizure at 1 mmol/kg, ip administered 30 min prior to strychnine-challenge measured after 60 mins relative to control; type: functional
# Mus musculus [3] = test: Anticonvulsant activity in mouse assessed as protection against maximal electroshock-induced seizure at 1 mmol/kg, ip administered 30 min prior to maximal electroshock-challenge measured after 60 mins relative to control; type: functional
# Mus musculus [4] = test: Anticonvulsant activity in mouse assessed as protection against pentylenetetrazol-induced seizure at 1 mmol/kg, ip administered 30 min prior to pentylenetetrazol-challenge measured after 60 mins relative to control; type: functional
# SNB-75 = test: Growth inhibition of human SNB75 cells at 10 uM relative to control; type: functional; conditions: read-out: GI
# In short: (§1)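 Single-dose screen across the 60-cell-line human tumor panel at 10 μM. Growth inhibition is reported as a percentage, taken as 100 minus the % growth relative to untreated control.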
# A549 = test: Growth inhibition of human A549 cells at 10 uM relative to control; type: functional; conditions: read-out: GI
# In short: (§2)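 Each cell line in a 60-line human tumour panel exposed to one 10 μM concentration. Growth inhibition percentage computed as 100 minus the percentage activity relative to control.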
# K562 = test: Growth inhibition of human K562 cells at 10 uM relative to control; type: functional; conditions: read-out: GI; in short: as §2
# UACC-62 = test: Growth inhibition of human UACC62 cells at 10 uM relative to control; type: functional; conditions: read-out: GI; in short: as §1
# SF-539 = test: Growth inhibition of human SF539 cells at 10 uM relative to control; type: functional; conditions: read-out: GI; in short: as §2
# RPMI-8226 = test: Growth inhibition of human RPMI8226 cells at 10 uM relative to control; type: functional; conditions: read-out: GI; in short: as §2
# SR = test: Growth inhibition of human SR cells at 10 uM relative to control; type: functional; conditions: read-out: GI; in short: as §1
# KM12 = test: Growth inhibition of human KM12 cells at 10 uM relative to control; type: functional; conditions: read-out: GI; in short: as §2
# CAKI-1 = test: Growth inhibition of human CAKI-1 cells at 10 uM relative to control; type: functional; conditions: read-out: GI; in short: as §2
# HT-29 = test: Growth inhibition of human HT-29 cells at 10 uM relative to control; type: functional; conditions: read-out: GI; in short: as §2
# [5] = Therapeutic index, ratio of LD50 for mouse to ED50 for pentylenetetrazol-induced seizure in mouse; type: organism-based; conditions: in vivo, read-out: Ratio LD50/ED50
# In short: (§3)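 In mice, LD50 is the dose causing 50% mortality. ED50 is the dose protecting 50% of mice against pentylenetetrazole-induced seizures. Therapeutic index = LD50/ED50.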
# UACC-257 = test: Growth inhibition of human UACC257 cells at 10 uM relative to control; type: functional; conditions: read-out: GI; in short: as §1
# CCRF-CEM = test: Growth inhibition of human CCRF-CEM cells at 10 uM relative to control; type: functional; conditions: read-out: GI; in short: as §2
# EKVX = test: Growth inhibition of human EKVX cells at 10 uM relative to control; type: functional; conditions: read-out: GI; in short: as §2
# SK-MEL-5 = test: Growth inhibition of human SK-MEL-5 cells at 10 uM relative to control; type: functional; conditions: read-out: GI; in short: as §2
# HCT-15 = test: Growth inhibition of human HCT15 cells at 10 uM relative to control; type: functional; conditions: read-out: GI; in short: as §2
# Mus musculus [6] = species on record: Mus musculus; test: Protective index, ratio of TD50 for mouse to ED50 for pentylenetetrazol-induced seizure in mouse; type: functional
# In short: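 Mice. Index is TD50/ED50. TD50 is the dose causing minimal neurological toxicity in 50% of mice in the Chimney test. ED50 is the dose protecting 50% of mice against pentylenetetrazole-induced seizures. Both are estimated from testing at several doses.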
# BT-549 = test: Growth inhibition of human BT549 cells at 10 uM relative to control; type: functional; conditions: read-out: GI; in short: as §2
# [7] = Toxicity in ip dose mouse assessed as mortality; type: organism-based; conditions: in vivo; in short: as §3
# A498 = test: Growth inhibition of human A498 cells at 10 uM relative to control; type: functional; conditions: read-out: GI; in short: as §2
# OVCAR-3 = test: Growth inhibition of human OVCAR3 cells at 10 uM relative to control; type: functional; conditions: read-out: GI; in short: as §2
# [8] = Neurotoxicity in ip dosed mouse assessed as impaired motor coordination administered 30 mins prior to test by chimney test; type: toxicity, organism-based; conditions: in vivo
# In short: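 Mice, Chimney test. TD50 is the dose that produces minimal neurological toxicity (impaired motor coordination) in 50% of animals, estimated from testing at several doses.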
# SW-620 = test: Growth inhibition of human SW620 cells at 10 uM relative to control; type: functional; conditions: read-out: GI; in short: as §1
# MDA-MB-435 = test: Growth inhibition of human MDA-MB-435 cells at 10 uM relative to control; type: functional; conditions: read-out: GI; in short: as §2
# SK-MEL-28 = test: Growth inhibition of human SK-MEL-28 cells at 10 uM relative to control; type: functional; conditions: read-out: GI; in short: as §2
# OVCAR-5 = test: Growth inhibition of human OVCAR5 cells at 10 uM relative to control; type: functional; conditions: read-out: GI; in short: as §2
# ACHN = test: Growth inhibition of human ACHN cells at 10 uM relative to control; type: functional; conditions: read-out: GI; in short: as §2
# Mus musculus [9] = test: Anticonvulsant activity in ip dosed mouse assessed as protection against pentylenetetrazol-induced seizure administered 30 min prior to pentylenetetrazol-challenge measured after 60 mins; type: functional
# In short: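 Mice received several doses for quantification. ED50 taken as the dose protecting 50% of mice against pentylenetetrazol-induced seizures.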
# UO-31 = test: Growth inhibition of human UO31 cells at 10 uM relative to control; type: functional; conditions: read-out: GI; in short: as §1
# SNB-19 = test: Growth inhibition of human SNB19 cells at 10 uM relative to control; type: functional; conditions: read-out: GI; in short: as §1
# Malme-3M = test: Growth inhibition of human MALME-3M cells at 10 uM relative to control; type: functional; conditions: read-out: GI; in short: as §2
# PC-3 = test: Growth inhibition of human PC3 cells at 10 uM relative to control; type: functional; conditions: read-out: GI; in short: as §2
# U-251 = test: Growth inhibition of human U251 cells at 10 uM relative to control; type: functional; conditions: read-out: GI; in short: as §1
# MCF7 = test: Growth inhibition of human MCF7 cells at 10 uM relative to control; type: functional; conditions: read-out: GI; in short: as §2
smiles,measurement,setting,value
Cc1ccccc1-n1c(C)nc2cc(-n3c(C)nc4ccccc4c3=O)ccc2c1=O,Activity,Mus musculus [1],0%
same,Activity,Mus musculus [2],0%
same,Activity,Mus musculus [3],100%
same,Activity,Mus musculus [4],0%
CCOC(=O)Nc1ccc2c(=O)n(-c3ccccc3C)c(C)nc2c1,inhibition of growth at 10 µM,SNB-75,21.3%
same,inhibition of growth at 10 µM,A549,3%
same,inhibition of growth at 10 µM,K562,6.2%
same,inhibition of growth at 10 µM,UACC-62,15.8%
same,inhibition of growth at 10 µM,SF-539,17.2%
same,inhibition of growth at 10 µM,RPMI-8226,6.5%
same,Activity,Mus musculus [2],0%
same,inhibition of growth at 10 µM,SR,24.1%
same,inhibition of growth at 10 µM,KM12,12%
same,inhibition of growth at 10 µM,CAKI-1,5.3%
same,inhibition of growth at 10 µM,HT-29,7.8%
same,selectivity ratio,[5],2.6
same,inhibition of growth at 10 µM,UACC-257,7%
same,inhibition of growth at 10 µM,CCRF-CEM,2.2%
same,inhibition of growth at 10 µM,EKVX,11.6%
same,inhibition of growth at 10 µM,SK-MEL-5,2.4%
same,inhibition of growth at 10 µM,HCT-15,6.4%
same,Activity,Mus musculus [3],100%
same,Ratio TD50/ED50,Mus musculus [6],2.4
same,inhibition of growth at 10 µM,BT-549,3.5%
same,Activity,Mus musculus [4],100%
same,LD50,[7],1930 µmol/kg
same,inhibition of growth at 10 µM,A498,4%
same,inhibition of growth at 10 µM,OVCAR-3,3.8%
same,TD50 at 0.5 h,[8],1780 µmol/kg
same,inhibition of growth at 10 µM,SW-620,2%
same,inhibition of growth at 10 µM,MDA-MB-435,41.6%
same,inhibition of growth at 10 µM,SK-MEL-28,1.72%
same,inhibition of growth at 10 µM,OVCAR-5,3.2%
same,inhibition of growth at 10 µM,ACHN,4%
same,ED50,Mus musculus [9],740 µmol/kg
same,inhibition of growth at 10 µM,UO-31,24.1%
same,inhibition of growth at 10 µM,SNB-19,5.7%
same,inhibition of growth at 10 µM,Malme-3M,5.4%
same,inhibition of growth at 10 µM,PC-3,11.2%
same,inhibition of growth at 10 µM,U-251,4.5%
same,inhibition of growth at 10 µM,MCF7,5%
Cc1ccccc1-n1c(C)nc2cc(/N=C/c3ccc(Cl)cc3)ccc2c1=O,Activity,Mus musculus [1],50%
same,Activity,Mus musculus [2],0%
same,selectivity ratio,[5],4.6
same,Activity,Mus musculus [3],100%
same,Ratio TD50/ED50,Mus musculus [6],2.54
same,Activity,Mus musculus [4],100%
same,LD50,[7],1810 µmol/kg
same,TD50 at 0.5 h,[8],890 µmol/kg
same,ED50,Mus musculus [9],350 µmol/kg
